Measurements reported in ChEMBL document CHEMBL3600378 (J Med Chem, 2015).
Activity calls are given as the source filed them. The rule behind the calls is not given here.

Tests used:
[1] = molecular target: T1, Alpha-1A adrenergic receptor (Homo sapiens) (UniProt P35348); assay: Intrinsic activity at human alpha1A-adrenergic receptor expressed in HEK293 cells assessed as calcium flux by fluorescence assay relative to norepinephrine; format: functional, cell-based
T1 sequence (whole entry): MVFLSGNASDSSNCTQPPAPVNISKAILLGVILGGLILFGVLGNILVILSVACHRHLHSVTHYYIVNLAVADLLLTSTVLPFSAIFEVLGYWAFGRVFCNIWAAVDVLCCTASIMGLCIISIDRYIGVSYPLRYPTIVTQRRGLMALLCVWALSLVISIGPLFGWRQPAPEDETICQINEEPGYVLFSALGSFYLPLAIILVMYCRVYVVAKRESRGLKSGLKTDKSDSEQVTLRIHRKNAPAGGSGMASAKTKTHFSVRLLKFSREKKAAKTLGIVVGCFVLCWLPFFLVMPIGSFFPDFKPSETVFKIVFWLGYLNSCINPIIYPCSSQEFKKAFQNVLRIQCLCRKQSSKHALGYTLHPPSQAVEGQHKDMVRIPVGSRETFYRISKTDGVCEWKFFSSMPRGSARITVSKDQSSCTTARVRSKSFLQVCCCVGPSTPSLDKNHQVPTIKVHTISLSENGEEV

[2] = molecular target: T2, Alpha-1A adrenergic receptor (Homo sapiens, UniProt P35348); assay: Agonist activity at human alpha1A-adrenergic receptor expressed in HEK293 cells assessed as calcium flux by fluorescence assay; format: functional, cell-based
T2 sequence (P35348 whole entry): T1 sequence (whole entry)

[3] = organism: Homo sapiens; assay: Selectivity ratio of EC50 for human alpha1A-adrenergic receptor to EC50 for human beta3-adrenergic receptor
[4] = molecular target: T3, Beta-3 adrenergic receptor (Homo sapiens, UniProt P13945); assay: Intrinsic activity at human beta3-adrenergic receptor expressed in CHO cells assessed as increase of cAMP level after 30 mins relative to isoproterenol; format: functional, cell-based
Summary of the method: (§1)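 Stably transfected CHO cells expressing human β1, β2 or β3 or marmoset β3 receptor were grown in Ham's F-12 with 10% FBS and geneticin, seeded at 2×10⁴ cells/well and grown about 20 h. Cells spent 15 min serum-free, then 30 min with compound in medium containing HEPES and isobutylmethylxanthine. Lysate cAMP was measured by kit. […] EC50 is the half-maximal concentration for each compound.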
Target sequence in this assay (P13945 whole entry, looked up): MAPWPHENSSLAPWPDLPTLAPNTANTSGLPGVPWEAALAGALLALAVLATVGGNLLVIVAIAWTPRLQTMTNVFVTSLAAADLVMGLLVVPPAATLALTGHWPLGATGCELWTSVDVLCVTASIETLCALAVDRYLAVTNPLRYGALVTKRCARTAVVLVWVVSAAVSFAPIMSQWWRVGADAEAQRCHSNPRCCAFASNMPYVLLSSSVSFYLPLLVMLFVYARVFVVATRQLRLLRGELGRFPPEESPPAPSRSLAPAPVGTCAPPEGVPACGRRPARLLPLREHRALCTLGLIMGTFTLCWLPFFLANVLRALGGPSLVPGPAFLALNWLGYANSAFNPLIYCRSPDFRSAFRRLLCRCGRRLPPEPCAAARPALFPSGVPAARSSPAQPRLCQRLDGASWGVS

[5] = molecular target: T3, Beta-3 adrenergic receptor; assay: Agonist activity at human recombinant beta3-adrenergic receptor expressed in CHO cells assessed as increase of cAMP level after 30 mins; format: functional, cell-based
Target sequence in this assay (P13945 whole entry): as the sequence (P13945 whole entry, looked up) above

[6] = tested on: Rattus norvegicus; assay: Cardiotoxicity in anesthetized Sprague-Dawley rat assessed as increase in heart rate at 3 mg/kg, iv measured for 30 mins relative to control; format: toxicity, organism-based; settings: in vivo, 0.5 h
Summary of the method: (§2)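 Male Sprague-Dawley rats (200-300 g) were anesthetized with sodium pentobarbital (50 mg/kg i.p. plus 25 mg/kg s.c.). The compound was injected via the cannulated left femoral vein once BP and HR were stable, and HR and MBP were recorded for 30 min. Results are the maximum % increase or decrease from baseline, as mean ± SEM. Where given, silodosin (0.01 mg/kg iv) preceded the compound.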

[7] = tested on: Rattus norvegicus; assay: Cardiotoxicity in anesthetized Sprague-Dawley rat assessed as increase in mean blood pressure at 3 mg/kg, iv measured for 30 mins relative to control; format: toxicity, organism-based; settings: in vivo, 0.5 h; summary of the method: as §2
[8] = tested on: Rattus norvegicus; assay: Cardiotoxicity in anesthetized Sprague-Dawley rat assessed as decrease in mean blood pressure at 3 mg/kg, iv measured for 30 mins relative to control; format: toxicity, organism-based; parameters: scale not given: the % may be the effect or the level left; settings: in vivo, 0.5 h; summary of the method: as §2
[9] = tested on: Rattus norvegicus; assay: Cardiotoxicity in anesthetized Sprague-Dawley rat assessed as decrease in heart rate at 3 mg/kg, iv measured for 30 mins relative to control; format: toxicity, organism-based; parameters: scale not given: the % may be the effect or the level left; settings: in vivo, 0.5 h; summary of the method: as §2
[10] = molecular target: Beta-1 adrenergic receptor (Homo sapiens, UniProt P08588); assay: Agonist activity at human beta1-adrenergic receptor expressed in CHO cells assessed as increase of cAMP level after 30 mins; format: functional, cell-based; summary of the method: as §1
[11] = molecular target: Beta-2 adrenergic receptor (Homo sapiens, UniProt P07550); assay: Agonist activity at human beta2-adrenergic receptor expressed in CHO cells assessed as increase of cAMP level after 30 mins; format: functional, cell-based; summary of the method: as §1
[12] = organism: Callithrix jacchus; assay: Agonist activity at beta3-adrenergic receptor in isolated marmoset urinary bladder smooth muscle assessed as reduction of KCl-induced muscle contraction; format: tissue-based
Summary of the method: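 Marmosets anesthetized with ketamine hydrochloride (15 mg/kg, i.m.) and exsanguinated. Bladder body strips (about 10-15 mm × 2-5 mm) were held in Krebs-Henseleit gassed with 95% O2/5% CO2 at 37 °C under 1 g resting tension and equilibrated over 30 min. Tension was recorded isometrically. After the top concentration, papaverine (final 10⁻⁴ mol/L) set each strip's maximum relaxation.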

[13] = Agonist activity at marmoset beta3-adrenergic receptor; parameters: species or system Callithrix jacchus; summary of the method: as §1
[14] = molecular target: Beta-3 adrenergic receptor (Rattus norvegicus) (UniProt P26255); assay: Intrinsic activity at rat beta3-adrenergic receptor relative to isoproterenol
[15] = molecular target: Beta-3 adrenergic receptor (Rattus norvegicus, UniProt P26255); assay: Agonist activity at rat beta3-adrenergic receptor
[16] = organism: Callithrix jacchus; assay: Agonist activity at marmoset beta3-adrenergic receptor relative to isoproterenol; summary of the method: as §1

Beta-2 adrenergic receptor, sequence (P07550 whole entry): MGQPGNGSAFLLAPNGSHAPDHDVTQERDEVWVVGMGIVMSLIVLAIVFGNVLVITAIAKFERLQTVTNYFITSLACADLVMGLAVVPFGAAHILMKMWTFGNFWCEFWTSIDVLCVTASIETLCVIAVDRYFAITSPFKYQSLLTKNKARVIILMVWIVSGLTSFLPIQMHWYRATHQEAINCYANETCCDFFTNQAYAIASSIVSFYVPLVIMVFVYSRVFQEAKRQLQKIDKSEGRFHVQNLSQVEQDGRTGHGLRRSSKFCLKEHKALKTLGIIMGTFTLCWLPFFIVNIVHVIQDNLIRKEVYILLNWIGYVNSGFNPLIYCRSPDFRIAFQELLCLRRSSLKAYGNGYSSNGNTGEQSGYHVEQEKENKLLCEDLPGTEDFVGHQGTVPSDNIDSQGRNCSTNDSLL
Beta-1 adrenergic receptor, sequence (P08588 whole entry): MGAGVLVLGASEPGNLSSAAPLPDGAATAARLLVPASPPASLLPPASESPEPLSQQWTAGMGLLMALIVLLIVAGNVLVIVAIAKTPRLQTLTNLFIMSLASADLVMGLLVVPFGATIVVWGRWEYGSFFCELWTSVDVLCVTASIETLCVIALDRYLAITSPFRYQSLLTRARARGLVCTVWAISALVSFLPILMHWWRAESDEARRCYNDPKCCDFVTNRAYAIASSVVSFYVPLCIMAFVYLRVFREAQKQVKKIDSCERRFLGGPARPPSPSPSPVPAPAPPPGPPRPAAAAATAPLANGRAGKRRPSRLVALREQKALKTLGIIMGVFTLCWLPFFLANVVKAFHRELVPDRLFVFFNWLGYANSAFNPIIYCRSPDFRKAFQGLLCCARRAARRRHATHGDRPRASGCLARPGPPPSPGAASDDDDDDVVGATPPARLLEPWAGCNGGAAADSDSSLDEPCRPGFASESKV
Beta-3 adrenergic receptor (Rattus norvegicus, UniProt P26255), sequence (P26255 whole entry): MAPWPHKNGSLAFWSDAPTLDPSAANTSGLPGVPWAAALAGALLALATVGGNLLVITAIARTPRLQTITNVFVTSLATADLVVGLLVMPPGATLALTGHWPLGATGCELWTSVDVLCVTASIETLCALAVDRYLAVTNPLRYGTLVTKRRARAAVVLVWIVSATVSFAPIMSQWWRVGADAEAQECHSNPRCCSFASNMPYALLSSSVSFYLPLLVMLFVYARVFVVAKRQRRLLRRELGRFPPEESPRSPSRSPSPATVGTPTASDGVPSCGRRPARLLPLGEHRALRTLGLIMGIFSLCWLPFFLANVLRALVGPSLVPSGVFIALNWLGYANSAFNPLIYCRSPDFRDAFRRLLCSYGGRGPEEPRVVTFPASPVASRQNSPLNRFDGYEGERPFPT
Beta-3 adrenergic receptor (Rattus norvegicus), sequence (P26255 whole entry): as above

Intrinsic activity [1] [%]	EC50 [2] [nM]	Ratio EC50 [3]	Intrinsic activity [4] [%]	EC50 [5] [nM]	EC50 [10] [nM]	EC50 [11] [nM]	Activity [12]	EC50 [13] [nM]	Intrinsic activity [14] [%]	EC50 [15] [nM]	Intrinsic activity [16] [%]	SMILES	Activity [6] [%]	Activity [7] [%]	Activity [8] [%]	Activity [9] [%]
4	> 10000	> 151	68	66								CS(=O)(=O)Nc1cccc([C@@H](O)CNCCOc2ccc3c(C4CCC4)n[nH]c3c2)c1				
												Nc1nc(CC(=O)Nc2ccc(CCNC[C@H](O)c3ccccc3)cc2)cs1 [MIRABEGRON]	10	3.5	38.3	
31		61	78	14	> 10000	> 10000						CCc1n[nH]c2cc(OCCNC[C@H](O)c3cccc(NS(C)(=O)=O)c3)ccc12	9.6	3.1	10.8	1.6
	33			111								CS(=O)(=O)Nc1cccc([C@@H](O)CNCCOc2ccc3c(CO)n[nH]c3c2)c1				
60	252	6.3	70	40								COc1n[nH]c2cc(OCCNC[C@H](O)c3cccc(NS(C)(=O)=O)c3)ccc12				
91	61	1.4	89	43								CS(=O)(=O)Nc1cccc([C@@H](O)CNCCOc2ccc3c(Cl)n[nH]c3c2)c1				
19	1550	91	72	17	> 10000	> 10000						CS(=O)(=O)Nc1cccc([C@@H](O)CNCCOc2ccc3c(C4CC4)n[nH]c3c2)c1	5.7	2.7	11	3.3
59	277	3.9	69	71								CCOc1n[nH]c2cc(OCCNC[C@H](O)c3cccc(NS(C)(=O)=O)c3)ccc12				
19	> 10000	> 30	62	338								CC(C)(C)c1n[nH]c2cc(OCCNC[C@H](O)c3cccc(NS(C)(=O)=O)c3)ccc12				
31	812	13	86	64								CS(=O)(=O)Nc1cccc([C@@H](O)CNCCOc2ccc3c(C(F)(F)F)n[nH]c3c2)c1				
6	> 10000		29	> 10000								CS(=O)(=O)Nc1cccc([C@@H](O)CNCCOc2ccc3c(-c4ccccc4)n[nH]c3c2)c1				
9.1	> 10000	> 769	69	13	> 10000	> 10000	Active	15	95	535	75	CC(C)c1n[nH]c2cc(OCCNC[C@H](O)c3cccc(NS(C)(=O)=O)c3)ccc12	3.3	4.7	7.6	1.8
